Read-outs that look alike come from different tables or passages of the source.
How the values were obtained:
ACE2 [1] = target: T1, ACE2 (Homo sapiens, UniProt Q9BYF1); conditions: cell chromatography; cited from earlier work
[2] = target: angiotensin-converting enzyme 2 (ACE2) (Homo sapiens, UniProt Q9BYF1); assay: Frontal analysis on the ACE2 affinity capillary column; assay type: binding; conditions: 5 μM; 25 μm i.d., 40 mm; 30 nL/min; 25 °C
[3] = target: SARS-CoV-2-Main protease (Main pro) (Severe acute respiratory syndrome coronavirus 2, UniProt P0DTD1); assay: Normalized breakthrough curves on the Main pro affinity capillary column; assay type: binding
How it was run: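 Recombinant biotinylated Main pro was loaded at 10 μM and 30 nL/min onto a neutravidin poly(GMA-co-EDMA) monolith capillary, immobilising about 1.60 pmol (n = 6). Free test compound and its PEG-dispersed oxidised MWCNT nanovector (5 μM) were flushed in 50 mM PBS pH 7.4. Reference columns were neutravidin-only and ACE2. UV was read at 238 nm. Breakthrough was normalised as outlet/inlet absorbance versus tp/t0, with t0 from DMSO.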

[4] = Breakthrough on neutravidin control column; assay type: binding; conditions: 5 μM; 25 μm i.d.; 30 nL/min; 25 °C; no ACE2 or Main pro
How it was run: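 Frontal analysis: free test compound or its PEG-dispersed oxidized multiwall carbon nanotube nanovector, each at 5 μM in 50 mM PBS pH 7.4, flushed successively through a neutravidin poly(GMA-co-EDMA) monolith capillary (40 mm, 25 μm i.d.) with no grafted receptor. Run at 30 nL min−1 and 25 °C with UV detection at 238 nm. Saturation plateau time tp is normalized to DMSO-derived dead time t0.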

ACE2 [5] = target: T1, ACE2; conditions: surface plasmon resonance; cited from earlier work
ACE2 [6] = target: T1, ACE2; assay: Competition experiment with SARS-CoV-2 RBD on the ACE2 affinity column; assay type: binding; conditions: from competition with SARS-CoV-2 RBD

T1 sequence (Q9BYF1 18-805): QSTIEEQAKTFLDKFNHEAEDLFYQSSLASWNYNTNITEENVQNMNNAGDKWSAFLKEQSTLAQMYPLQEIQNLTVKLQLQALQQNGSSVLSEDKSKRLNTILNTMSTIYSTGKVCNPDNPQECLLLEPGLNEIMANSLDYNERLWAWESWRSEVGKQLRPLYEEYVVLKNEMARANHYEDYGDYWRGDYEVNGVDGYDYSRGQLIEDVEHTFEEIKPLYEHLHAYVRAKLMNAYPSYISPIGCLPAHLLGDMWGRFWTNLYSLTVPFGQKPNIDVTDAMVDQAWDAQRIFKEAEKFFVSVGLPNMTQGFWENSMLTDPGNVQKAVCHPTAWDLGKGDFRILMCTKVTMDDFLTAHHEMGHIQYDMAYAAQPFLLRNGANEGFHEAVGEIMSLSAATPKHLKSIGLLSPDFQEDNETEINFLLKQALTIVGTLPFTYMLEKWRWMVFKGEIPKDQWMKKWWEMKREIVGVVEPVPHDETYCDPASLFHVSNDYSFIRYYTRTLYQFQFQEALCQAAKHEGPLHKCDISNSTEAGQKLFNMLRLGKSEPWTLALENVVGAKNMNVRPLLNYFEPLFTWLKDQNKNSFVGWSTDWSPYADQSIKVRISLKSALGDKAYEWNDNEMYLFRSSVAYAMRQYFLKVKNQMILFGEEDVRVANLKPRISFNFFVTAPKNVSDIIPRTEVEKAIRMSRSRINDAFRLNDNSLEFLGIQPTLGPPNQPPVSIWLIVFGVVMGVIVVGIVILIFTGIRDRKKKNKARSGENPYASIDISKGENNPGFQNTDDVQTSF
Chain of angiotensin-converting enzyme 2 (ACE2) (Q9BYF1 18-805): as above

Row | Structure (SMILES) | Kd (ACE2 [1]) [µM] | normalized breakthrough time on the ACE2 column [2] | Kd [3] [µM] | normalized breakthrough time on the Main pro column ([3]; 5 μM, 25 μm i.d., 40 mm, 30 nL/min, 25 °C) | normalized breakthrough time t/t0 on neutravidin control column [4] | Kd (ACE2 [5]) [µM] | binding site on ACE2 (ACE2 [6])
1 | CCN(CC)CCCC(C)Nc1ccnc2cc(Cl)ccc12 (stereo not shown) [Chloroquine, chloroquine] | 1.3 | – | – | – | – | – | –
2 | C[C@@H]1C[C@H]2[C@@H]3CCC4=CC(=O)C=C[C@]4(C)[C@@]3(F)[C@@H](O)C[C@]2(C)[C@@]1(O)C(=O)CO [Dexamethasone] | – | above 1 | > 5 | above 1 | ~1 | 9 | bound on the orthosteric site of ACE2 with specific interaction

From article PMC9275543 (Chromatographia, 2022)
